Laboratory results published in PMC6936558 (Proceedings of the National Academy of Sciences of the …, 2019).
Several values for one entry are separate records, joined by “and”; a condition that tells them apart may be missing. Equal values may be shown once.

Legend:
[1] = tested on: SpyCatcher003; assay: Isothermal titration calorimetry; format: binding, Streptococcus pyogenes; conditions: PBS pH 7.4, 25 °C
[2] = molecular target: SpyCatcher003-555; assay: FRET or BRET
[3] = molecular target: SpyCatcher003-sfGFP; assay: covalent reaction
[4] = molecular target: SpyCatcher003; assay: covalent reaction followed by SDS/PAGE with Coomassie staining
[5] = tested on: SpyCatcher003-sfGFP; assay: Comparison of stages of SpyTag development; format: biochemical; conditions: 10 nM each, 10 min, SPG buffer pH 7.0 + 0.2% BSA, 25 °C; n = 3
[6] = tested on: SpyCatcher002-sfGFP; conditions: cited from earlier work
[7] = tested on: SpyCatcher002-555; assay: Stopped-flow FRET kinetics; format: binding, Streptococcus pyogenes; conditions: PBS pH 7.4, 25 °C; mean ± 1 SD, n = 4
Summary of the method: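 Stopped-flow fluorescence with 1:1 mixing at 25 °C in PBS pH 7.4, excitation 480 nm, emission through a 515-nm long-pass filter. The SpyTag variant-mClover3 was at 100 nM final against pseudo-first-order SpyCatcher variant-555 at 400 to 1,000 nM. kon came from a linear fit of the first-phase kobs against SpyCatcher variant concentration.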

[8] = molecular target: SpyCatcher002-555; assay: FRET or BRET
[9] = molecular target: SpyCatcher003; assay: SPR

Substance: RGVPHIVMVAAYKRYK [SpyTag003 DA-MBP]
- affinity by ITC [1]: too tight to measure by ITC

Substance: SpyTag003 DA-mClover3 (peptide)
- dissociation rate constant, first phase of the chase (90% of signal change) [2]: 0.009 s⁻¹
- dissociation rate constant, second phase of the chase (10% of signal change) [2]: 0.002 s⁻¹
- estimated Kd of one version of the complex (dissociation rate constant / kon) [2]: 3 nM and 13 nM
- kobs2 (second phase) [2]: 0.08 s⁻¹
- kobs3 (third phase) [2]: 0.004 s⁻¹
- kon [2]: 680000 M⁻¹ s⁻¹

Substance: SpyTag003-maltose binding protein (MBP) (peptide)
- percent completion of the covalent reaction (10 nM each, 15 min) [3]: > 90%
- percent completion of the covalent reaction (SpyCatcher003 in excess) [4]: > 99%
- percent completion of the covalent reaction (SpyTag003 in excess) [4]: > 99%

Substance: VPHIVMVDAYKRYK [SpyTag002 T112H]
- effect of Tag mutation on reaction rate [5]: enhanced reaction rate

Substance: SpyTag003-mClover3 (peptide)
- decrease in donor (mClover3) peak fluorescence intensity [2]: 35%
- kobs1 (first phase, 500 nM SpyCatcher003-555) [2]: 0.54 s⁻¹
- kobs2 (second phase, 500 nM SpyCatcher003-555) [2]: 0.016 s⁻¹
- kobs3 (third phase, 500 nM SpyCatcher003-555) [2]: 0.004 s⁻¹
- koff [2]: 0.26 s⁻¹
- kon [2]: 620000 M⁻¹ s⁻¹

Substance: VPTIVMVDAYKRYK [SpyTag002]
- improvement of rate of reaction over SpyTag/SpyCatcher ([6]; by phage display selection, SpyTag002 and SpyCatcher002): > 12 fold
- second-order rate constant, SpyTag002/SpyCatcher002 ([6]; previously shown): 20000 M⁻¹ s⁻¹
- association rate constant (kon) [7]: 4.2 ± 0.5 × 10^5 M^−1 s^−1

Substance: SpyTag002-mClover3 (peptide)
- kon [8]: 420000 M⁻¹ s⁻¹

Substance: SpyTag003 DA-MBP (peptide)
- Kd [9]: 21 nM
